Experimental data collected from several papers.
Each line is one published result; the experiments were not run side by side.
Target: Calcium/calmodulin-dependent protein kinase type 1D (CAMK1D, Homo sapiens, UniProt Q8IU85)

O=C1c2ccccc2-c2n[nH]c3cccc1c23  activity vs control (enzyme activity; inhibitor; 0.5 µM): 91.9%
CN(CCCC(F)(F)F)c1nccc(-c2cnn3ncccc23)n1  remaining binding (binding; 1 µM): 86%
Cc1ccc(C(=O)Nc2ccc(CN3CCN(C)CC3)c(C(F)(F)F)c2)cc1C#Cc1cnc2cccnn12  remaining activity (enzyme activity; inhibitor; 23.5 nM): 86%
CC/C(=N\NC(=O)NCc1cccc(O)c1)c1ccc(O)c(C)c1O  inhibition (enzyme activity; inhibitor; 0.1 µM): -3.5%
Cc1cc(NC(=O)c2cccc3cc(-c4cccc5[nH]nc(N)c45)ccc23)ccc1F  activity vs control (enzyme activity; inhibitor; 0.1 µM): 102%
Cc1cc(-n2nc(Cc3cc(F)cc(C(F)(F)F)c3)nc2C)ccc1C(N)=O  remaining binding (cell-free assay; competition with immobilised ligand; 1 µM): 96%
COc1cc2ncnc(Nc3ccc(F)c(Cl)c3)c2cc1OCCCN1CCOCC1  remaining signal (cell-free assay; 0.5 µM): 88.6%
CNCc1ccccc1-c1csc([C@H](C)Nc2nc(C)nc3cc(OC)c(OC)cc23)c1  remaining binding (cell-free assay; competition with immobilised ligand; 1 µM): 100%
COc1cc(Cl)c(C(=O)N[C@@H](CN[C@H]2CC[C@@H](N)CC2)Cc2ccc(C#N)cc2)cc1-c1ccc(CN[C@H](C)c2ccc(C)cc2)o1  remaining activity (enzyme activity; inhibitor; 1 µM): 88%
Cn1c2c(c3ccc(Cl)c(Cl)c31)C(C#N)C1(CCCC1)NC2=O (stereo not drawn)  ΔTm (thermal stability; DSF; 10 µM): 0 °C
O=C1NC(=O)c2cc(Nc3ccc(F)cc3)c(Nc3ccc(F)cc3)cc21  remaining signal (cell-free assay; 0.5 µM): 78.1%
CCCOc1ccc(OC)c(F)c1C(=O)c1ccc(C(=O)N[C@@H]2CNC[C@H]2NC(=O)c2ccc3[nH]ncc3c2)cc1  remaining activity (enzyme activity; inhibitor; 10 µM): 63%
c1ccc(CNc2nc(N3CCOc4ccccc43)nc3c2CCCC3)cc1  inhibition (target engagement in cells; inhibitor; chemoproteomics; 20 mM): -2.2%
CNC(=O)c1cc(Oc2ccc(NC(=O)Nc3ccc(Cl)c(C(F)(F)F)c3)cc2)ccn1  inhibition (enzyme activity; inhibitor; 10 µM): 22%
O=C(Nc1cnn(-c2csc(C(=O)NC3COC3)c2)c1)Nc1c(F)cccc1Cl  remaining activity (enzyme activity; inhibitor; 5 µM): 99.6%
CCN1CCC2(CC1)NC(=O)c1c(c3ccc(Cl)c(Cl)c3n1C)C2C#N (racemic)  ΔTm (thermal stability; DSF; 10 µM): -0.1 °C
O=C(NCc1ncc(C(F)(F)F)cc1Cl)c1ccc2c(c1)C1(CCS(=O)(=O)CC1)[C@@H](C1CC1)N2S(=O)(=O)c1ccc(F)cc1  remaining binding (cell-free assay; competition with immobilised ligand; 1 µM): 99%
Cc1ccc(Nc2nccc(N(C)c3ccc4c(C)n(C)nc4c3)n2)cc1S(N)(=O)=O  inhibition (enzyme activity; inhibitor; 0.3 µM): 18%
Cn1c2c(c3ccc(Cl)c(Cl)c31)C(C#N)C1(CCOCC1)NC2=O (stereo not drawn)  ΔTm (thermal stability; DSF; 10 µM): -0.5 °C
CN(C)C(=O)Cn1cc(-c2nc(C3(c4ccc(-c5cnc(N)nc5)cc4)CC3)no2)cn1  remaining binding (cell-free assay; competition with immobilised ligand; 1 µM): 100%
COc1cc2ncnc(Nc3ccc(Oc4ccccc4)c(C)c3C)c2cc1OC  inhibition (enzyme activity; inhibitor; 1 µM): 1%
CC(C)(C)c1nc2c(s1)c1nc(N)ncc1c1ccc(NS(=O)(=O)c3c(F)cccc3F)c(F)c12  remaining activity (enzyme activity; inhibitor; radiometric; 1 µM): 97%
CS(=O)(=O)c1cc(C2(NC(=O)c3cncc4c3cnn4-c3ccc(F)cc3)CC2)ccn1  remaining binding (cell-free assay; competition with immobilised ligand; 1 µM): 90%
CCC1(CC)NC(=O)c2c(c3ccc(Cl)c(Cl)c3n2C)C1C#N (stereo not drawn)  ΔTm (thermal stability; DSF; 10 µM): -0.2 °C
Cc1c(NC(=O)c2cc(C(N)=O)nc3cc(F)ccc23)c(C(F)(F)F)nn1Cc1ccc(C(C)(C)C)cc1  remaining binding (cell-free assay; competition with immobilised ligand; 1 µM): 84%
CC1(C)NC(=O)c2[nH]c3c(Cl)c(Cl)ccc3c2C1C#N (stereo not drawn)  ΔTm (thermal stability; DSF; 10 µM): -0.6 °C
O=C(NC[C@@H]1[C@H]2CN(C(=O)OCc3cc(C(F)(F)F)cc(C(F)(F)F)c3)C[C@@H]12)c1ccc2[nH]nnc2c1  remaining binding (cell-free assay; competition with immobilised ligand; 1 µM): 100%
N#CCCc1ccc2c(c1)-c1[nH]c3ccc([N+](=O)[O-])cc3c1CC(=O)N2  remaining signal (cell-free assay; 0.5 µM): 91.8%
CCS(=O)(=O)c1cc2cc(C[C@@](O)(CC(C)(C)c3ccc(F)cc3C(N)=O)C(F)(F)F)[nH]c2cn1  remaining binding (cell-free assay; competition with immobilised ligand; 1 µM): 89%
CCN(CC)c1ccc(C2=NNC(=O)CC2C)cc1[N+](=O)[O-] (stereo not drawn)  remaining activity (enzyme activity; inhibitor; 10 µM): 105%
